The term pKd denotes −log10 of the Kd, conventionally taken in molar units.

The values below come from PMC12334608 (Nature Communications, 2025).

Molecules are shown by their SMILES. Substitutions are numbered along the chain they refer to. pKd: −log10 of the molar value.

One test relates to ACOX-1.1(R536E). The experiment in a line: Enzyme-coupled kinetic assay, ACOX-1.1. Format: biochemical, C. elegans. The conditions noted are these: 10 μM FAD, various ATP. The gist of the method: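 Coupled H2O2 assay on a plate reader using the mutant enzyme (250 nM final). […] Peroxide was coupled through 4-aminoantipyrine (0.82 mM final), phenol (10.6 mM final) and peroxidase, read at 500 nm. Substrate was 25 µM lauroyl-CoA in 50 mM Tris-HCl pH 7.5, 150 mM NaCl, 10 mM MgCl2. Initial rate was taken over a 30 s window at 25–26 °C.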

The next test deals with T1, ACOX-1.1(R295Q) (Caenorhabditis elegans, UniProt O62140, R295Q).
T1 sequence (O62140 1-674 R295Q): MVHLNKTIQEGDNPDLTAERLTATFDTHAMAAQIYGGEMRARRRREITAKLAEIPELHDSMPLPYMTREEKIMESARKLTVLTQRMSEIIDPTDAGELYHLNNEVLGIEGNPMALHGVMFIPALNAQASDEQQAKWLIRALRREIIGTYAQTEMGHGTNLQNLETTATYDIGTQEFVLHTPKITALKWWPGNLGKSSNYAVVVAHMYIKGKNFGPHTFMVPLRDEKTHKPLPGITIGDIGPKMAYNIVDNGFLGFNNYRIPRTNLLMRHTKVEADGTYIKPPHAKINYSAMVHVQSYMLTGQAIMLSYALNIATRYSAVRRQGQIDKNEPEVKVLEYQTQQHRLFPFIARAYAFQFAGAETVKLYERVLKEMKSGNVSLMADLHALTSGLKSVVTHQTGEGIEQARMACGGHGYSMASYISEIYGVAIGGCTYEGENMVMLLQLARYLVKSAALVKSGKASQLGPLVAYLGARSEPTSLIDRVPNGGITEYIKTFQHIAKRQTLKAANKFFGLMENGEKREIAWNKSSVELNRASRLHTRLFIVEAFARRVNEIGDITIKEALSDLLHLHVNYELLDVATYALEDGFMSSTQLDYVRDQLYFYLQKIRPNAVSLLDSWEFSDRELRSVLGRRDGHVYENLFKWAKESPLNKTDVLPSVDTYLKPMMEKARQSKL
The experiment in a line: Enzyme-coupled kinetic assay, ACOX-1.1. Format: biochemical, C. elegans.

The target in another test is T2, ACOX-1.1(R295A) (Caenorhabditis elegans, UniProt O62140, R295A).
T2 sequence (O62140 1-674 R295A): T1 sequence (O62140 1-674 R295Q) with Q295A
In words: Enzyme-coupled kinetic assay, ACOX-1.1. The format is biochemical, C. elegans.

In another test the target is T3, ACOX-1.1 (Caenorhabditis elegans, UniProt O62140).
T3 sequence (O62140 1-674): T1 sequence (O62140 1-674 R295Q) with Q295R
In words: ATP hydrolysis by HPLC. Format: biochemical, C. elegans. To be noted: 1 h incubation.

Test [1] addresses aspartate transcarbamoylase. The conditions noted are these: read-out: KD of the high-affinity ATP site; ATP-activated aspartate transcarbamoylase; cited from earlier work.

For the compound `Nc1ncnc2c1ncn2[C@@H]1O[C@H](COP(=O)(O)OP(=O)(O)OP(=O)(O)O)[C@@H](O)[C@H]1O` [ATP], the “response of enzyme activity to ATP” value with ACOX-1.1(R536E), on ACOX-1.1(R295Q) and on ACOX-1.1(R295A) was “do not respond to ATP” throughout. The “hydrolysis of ATP by ACOX-1.1” value on ACOX-1.1 is given as “not hydrolyzed by ACOX-1.1”. In addition, the pKd in test [1] was 3.70 to 4.00.
